Reference: ChEMBL document CHEMBL1137344, “Flavonoid dimers as bivalent modulators for P-glycoprotein-based multidrug resistance: synthetic apigenin homodimers linked with defined-length poly(ethylene glycol) spacers increase drug retention and enhance chemosensitivity in resistant cancer cells” (J Med Chem, 2006)
Blank lines part the entries; values can stand above or below the compound they belong to. The source made the active and inactive calls. No cut-off for these calls is given here.

What was measured:
MDA-MB-435 [1] = experiment: Antiproliferative activity against multidrug resistant MDA435/LCC6 cells in presence of 5 uM 1,13-bis[4'-((5,7-dihydroxy)-4H-chromen-4-on-2-yl)phenyl]-1,4,7,10,13-pentaoxatridecane by ELISA; assay type: functional, cell-based; conditions: Homo sapiens
Method in brief: (§1)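 Resistant breast cells seeded 2000/well, allowed 24 h attachment, then exposed to anticancer-drug concentration series with or without 5 µM modulator for 4 days. MTS/PMS read at 490 nm after 2 h. IC50 from dose-response curves relative to 0.05% DMSO controls. RF = IC50 without modulator divided by IC50 with modulator.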

P388 [2] = experiment: Relative fold, IC50 in absence to presence of verapamil in multidrug resistant P388 cells; assay type: functional, Mus musculus
Method in brief: (§2)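 P388/ADR cells seeded 5000/well in RPMI 1640 with 10% FBS, given drug concentration series with or without 5 µM modulator for 3 days. MTS/PMS added for 2 h at 37 °C, absorbance at 490 nm. IC50 from dose-response curves versus 0.05% DMSO controls. RF = IC50 without modulator / IC50 with modulator.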

P388/ADR [3] = experiment: Antiproliferative activity against adriamycin resistant P388 cells in presence of 5 uM verapamil by ELISA; assay type: functional, cell-based; conditions: Mus musculus; method in brief: as §2
P388/ADR [4] = experiment: Antiproliferative activity against adriamycin resistant P388 cells by ELISA; assay type: functional, cell-based; conditions: Mus musculus
Method in brief: (§3)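 MTS/PMS proliferation assay: cells seeded 5000/well in RPMI 1640 with 10% FBS and penicillin/streptomycin at 37 °C, 5% CO2. Drug series added and cells grown 3 days. MTS/PMS added for 2 h at 37 °C, absorbance read at 490 nm. Survival relative to DMSO (0.05%) controls; IC50 from dose-response curves, at least triplicate.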

MDA-MB-435 [5] = experiment: Antiproliferative activity against MDA435/LCC6 cells by ELISA; assay type: functional, cell-based; conditions: Homo sapiens
P388/ADR [6] = experiment: Antiproliferative activity against adriamycin resistant P388 cells in presence of 5 uM 1,13-bis[4'-((5,7-dihydroxy)-4H-chromen-4-on-2-yl)phenyl]-1,4,7,10,13-pentaoxatridecane by ELISA; assay type: functional, cell-based; conditions: Mus musculus; method in brief: as §2
P388 [7] = experiment: Antiproliferative activity against P388 cells by ELISA; assay type: functional, cell-based; conditions: Mus musculus; method in brief: as §3
P388 [8] = experiment: Relative fold, IC50 in absence to presence of 1,13-bis[4'-((5,7-dihydroxy)-4H-chromen-4-on-2-yl)phenyl]-1,4,7,10,13-pentaoxatridecane in multidrug resistant P388 cells; assay type: functional, Mus musculus; method in brief: as §2
MDA-MB-435 [9] = experiment: Antiproliferative activity against multidrug resistant MDA435/LCC6 cells by ELISA; assay type: functional, cell-based; conditions: Homo sapiens
Method in brief: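 MTS/PMS proliferation assay: cells seeded 2000/well, drugs added after 24 h attachment, growth 4 days in DMEM with 10% FBS at 37 °C, 5% CO2. MTS/PMS added for 2 h, absorbance read at 490 nm. Survival is taken relative to DMSO (0.05%) controls. IC50 is read from dose-response curves, at least triplicate, repeated twice.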

MDA-MB-435 [10] = experiment: Relative fold, IC50 in absence to presence of 1,13-bis[4'-((5,7-dihydroxy)-4H-chromen-4-on-2-yl)phenyl]-1,4,7,10,13-pentaoxatridecane in multidrug resistant MDA435/LCC6 cells; assay type: functional, Homo sapiens; method in brief: as §1
MDA-MB-435 [11] = experiment: Reversal of cisplatin resistance in multidrug resistant MDA435/LCC6 cells by MTS assay; assay type: functional, cell-based; conditions: Homo sapiens
MDA-MB-435 [12] = experiment: Effect on P-gp-mediated drug efflux in multidrug resistant MDA435/LCC6 cells assessed as relative fold in intracellular DOX accumulation at 10 uM; assay type: functional, Homo sapiens
Method in brief: (§4)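 Resistant MDA435/LCC6 cells grown to confluence, preincubated 30 min at 37 °C in fresh DMEM with modulator (0–20 µM), then DOX added (final 20 µM) for 2 h at 37 °C. Cells trypsinized, washed in cold PBS, lysed in 0.3 N HCl/50% ethanol, sonicated, centrifuged. Supernatant fluorescence read at ex 470/em 585 nm. Mean ± SD of three independent experiments.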

P388/ADR [13] = experiment: Reversal of mitoxantrone resistance in adriamycin resistant P388 cells by MTS assay; assay type: functional, cell-based; conditions: Mus musculus
Method in brief: (§5)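 P388/ADR cells in RPMI 1640 with 10% FBS and penicillin/streptomycin, 5000 cells/well. Serial drug concentrations were given with or without modulator (dimers 5 µM, monomers 10 µM; 0.05% DMSO control) and cells grown for 3 days at 37 °C. Read-out was MTS/PMS for 2 h, then A490. IC50 was taken from dose-response curves relative to solvent control; triplicate wells.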

MDA-MB-435 [14] = experiment: Reversal of mitoxantrone resistance in multidrug resistant LCC6 cells by MTS assay; assay type: functional, cell-based; conditions: Homo sapiens
Method in brief: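 MDA435/LCC6 MDR cells in DMEM with 10% FBS, 2000 cells/well, allowed to attach for 24 h. Anticancer drug was added in serial concentrations with or without modulator (dimers 5 µM, monomers 10 µM; 0.05% DMSO solvent control), then grown for 4 days at 37 °C, 5% CO2. MTS/PMS was added for 2 h and A490 read. Survival was taken relative to DMSO controls; IC60 for DOX, IC50 for the others; triplicate.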

P388/ADR [15] = experiment: Reversal potency of daunorubicin resistance in P388 ADR cells by MTS assay; assay type: functional, cell-based; conditions: Mus musculus
Method in brief: (§6)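 P388/ADR cells: DOX or daunorubicin IC50 by 3-day MTS assay (A490) with modulator at 0–10 µM. Concentration dependence of IC50 used to gauge reversal potency. Typical experiment in triplicate.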

P388/ADR [16] = experiment: Reversal of DOX resistance in P388 ADR cells by MTS assay at 5 uM; assay type: functional, cell-based; conditions: Mus musculus
Method in brief: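 P388/ADR cells: 3-day MTS assay of DOX dose-response with modulator at 5 µM, or 10 µM for monomers. Verapamil 5 µM and 0.05% DMSO as controls. IC50 from curves, triplicate points, mean ± SD of three independent experiments.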

P388/ADR [17] = experiment: Reversal potency of DOX resistance in P388 ADR cells by MTS assay; assay type: functional, cell-based; conditions: Mus musculus; method in brief: as §6
P388/ADR [18] = experiment: Reversal of daunorubicin resistance in P388 ADR cells by MTS assay at 5 uM; assay type: functional, cell-based; conditions: Mus musculus; method in brief: as §5
MDA-MB-435 [19] = experiment: Reversal potency of vinblastine resistance in multidrug resistant MDA435/LCC6 cells by MTS assay; assay type: functional; conditions: Homo sapiens, in the assay text read “doxorubicin” for “vinblastine”
MDA-MB-435 [20] = experiment: Effect on P-gp-mediated drug efflux in MDA435/LCC6 cells assessed as intracellular DOX accumulation; assay type: functional, cell-based; conditions: Homo sapiens
Method in brief: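 Confluent MDA435/LCC6 parent and MDR cells were preincubated with modulator in fresh DMEM for 30 min at 37 °C (range 0–20 µM; 0.05% DMSO control). DOX at 20 µM final was added for 2 h at 37 °C. Cells were trypsinised, washed three times in cold PBS, lysed in 0.3 N HCl/50% ethanol, sonicated and centrifuged. Supernatant DOX fluorescence was read (ex 470, em 585 nm); three independent experiments.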

MDA-MB-435 [21] = experiment: Effect on P-gp-mediated drug efflux in multidrug resistant MDA435/LCC6 cells assessed as intracellular DOX accumulation at 0 to 10 uM; assay type: functional, Homo sapiens; method in brief: as §4
P388/ADR [22] = experiment: Effect on P-gp-mediated drug efflux in adriamycin drug resistant P388 cells assessed as DOX accumulation after 30 mins; conditions: Mus musculus
MDA-MB-435 [23] = experiment: Reversal of paclitaxel resistance in multidrug resistant MDA435/LCC6 cells by MTS assay; assay type: functional, cell-based; conditions: Homo sapiens
Method in brief: (§7)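 Resistant MDA435/LCC6 cells, 4-day MTS assay of paclitaxel or vinblastine dose-response with dimers at 5 µM or monomers at 10 µM. Verapamil 5 µM as positive control, DMSO 0.05% as solvent control. IC50 from curves, triplicate, some repeated three times and averaged.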

P388 [24] = experiment: Effect on P-gp-mediated drug efflux in P388 cells assessed as DOX accumulation after 30 mins; conditions: Mus musculus
[25] = target: T1, ATP-dependent translocase ABCB1 (Homo sapiens, UniProt P08183); experiment: Inhibition of VP-induced ATPase activity in human P-gp membrane in presence of verapamil; assay type: functional, cell membranes; set-up: scale not given: the % may be the effect or the level left
[26] = target: T1, ATP-dependent translocase ABCB1; experiment: Increase in ATPase activity in human P-gp membrane measured as fold over the basal level in presence of 5 mM MgATP at 100 uM; assay type: functional, cell membranes
Method in brief: (§8)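 Human P-gp membrane (25 µg) incubated at 37 °C with compound (100 µM), verapamil (100 µM), both, Na3VO4 (100 µM) or 0.1% DMSO. Reaction started with 5 mM MgATP, run 40 min at 37 °C. Remaining ATP detected by luciferase luminescence after 20 min at room temperature. Activity is the luminescence drop versus vanadate-treated samples.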

MDA-MB-435 [27] = experiment: Reversal of vinblastine resistance in multidrug resistant MDA435/LCC6 cells by MTS assay; assay type: functional, cell-based; conditions: Homo sapiens; method in brief: as §7
MDA-MB-435 [28] = experiment: Cytotoxicity against MDA435/LCC6 cells at 5 uM; assay type: functional, cell-based; conditions: Homo sapiens
[29] = target: T1, ATP-dependent translocase ABCB1; experiment: Increase in VP-induced ATPase activity in human P-gp membrane measured as fold over the basal level in presence of 5 mM MgATP at 100 uM; assay type: functional, cell membranes; method in brief: as §8

T1 sequence (P08183 whole entry): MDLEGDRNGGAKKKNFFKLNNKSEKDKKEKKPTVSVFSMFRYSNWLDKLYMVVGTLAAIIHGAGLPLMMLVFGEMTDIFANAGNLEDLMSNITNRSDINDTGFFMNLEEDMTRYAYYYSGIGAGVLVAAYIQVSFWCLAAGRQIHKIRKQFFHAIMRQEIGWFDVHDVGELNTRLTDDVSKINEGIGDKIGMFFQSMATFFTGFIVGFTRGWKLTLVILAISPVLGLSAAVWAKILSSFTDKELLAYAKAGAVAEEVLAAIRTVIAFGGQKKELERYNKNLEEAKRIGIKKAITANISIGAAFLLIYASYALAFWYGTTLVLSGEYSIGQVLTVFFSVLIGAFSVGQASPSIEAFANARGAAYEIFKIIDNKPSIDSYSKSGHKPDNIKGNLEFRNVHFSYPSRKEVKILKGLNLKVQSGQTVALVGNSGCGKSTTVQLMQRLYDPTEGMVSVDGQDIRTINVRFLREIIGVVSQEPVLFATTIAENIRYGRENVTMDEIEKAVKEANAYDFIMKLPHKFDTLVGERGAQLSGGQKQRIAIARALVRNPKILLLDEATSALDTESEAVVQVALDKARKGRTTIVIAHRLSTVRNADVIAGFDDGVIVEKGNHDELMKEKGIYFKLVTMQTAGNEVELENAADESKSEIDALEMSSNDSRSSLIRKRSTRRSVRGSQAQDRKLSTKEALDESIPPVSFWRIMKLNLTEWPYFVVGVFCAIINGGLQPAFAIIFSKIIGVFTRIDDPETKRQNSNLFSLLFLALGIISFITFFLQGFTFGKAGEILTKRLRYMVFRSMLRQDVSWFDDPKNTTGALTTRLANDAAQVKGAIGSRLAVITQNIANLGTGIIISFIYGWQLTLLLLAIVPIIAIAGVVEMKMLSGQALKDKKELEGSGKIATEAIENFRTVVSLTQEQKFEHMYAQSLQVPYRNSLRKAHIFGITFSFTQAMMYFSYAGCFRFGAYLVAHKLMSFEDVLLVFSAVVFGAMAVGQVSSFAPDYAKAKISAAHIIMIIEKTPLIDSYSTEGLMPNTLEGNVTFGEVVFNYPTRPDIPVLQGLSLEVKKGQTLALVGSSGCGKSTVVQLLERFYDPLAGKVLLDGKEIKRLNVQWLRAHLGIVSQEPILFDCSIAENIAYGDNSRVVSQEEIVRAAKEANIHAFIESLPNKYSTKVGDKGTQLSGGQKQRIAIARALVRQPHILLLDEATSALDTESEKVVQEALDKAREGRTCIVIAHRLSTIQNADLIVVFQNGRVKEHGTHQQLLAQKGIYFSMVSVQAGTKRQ

IC50 (MDA-MB-435 [1]): 129 nM
IC50 (P388/ADR [3]): 40 nM
IC50 (P388/ADR [4]): 2110 nM
IC50 (MDA-MB-435 [5]): 79 nM
IC50 (P388/ADR [6]): 106 nM
IC50 (P388 [7]): 25 nM
IC50 (MDA-MB-435 [9]): 977 nM
Structure (SMILES): COc1cccc2c1C(=O)c1c(O)c3c(c(O)c1C2=O)C[C@@](O)(C(C)=O)C[C@@H]3O[C@H]1C[C@H](N)[C@H](O)[C@H](C)O1 [DAUNORUBICIN]
Ratio IC50 (P388 [2]): 53
Ratio IC50 (P388 [8]): 20
Ratio IC50 (MDA-MB-435 [10]): 7.6

Structure (SMILES): O=c1cc(-c2ccc(OCCOCCOCCOCCOc3ccc(-c4cc(=O)c5c(O)cc(O)cc5o4)cc3)cc2)oc2cc(O)cc(O)c12
Activity (MDA-MB-435 [11]): inactive
Activity (MDA-MB-435 [12]): 5.8
Activity (P388/ADR [13]): inactive
Activity (MDA-MB-435 [14]): inactive
IC50 (P388/ADR [15]): 100 nM
IC50 (P388/ADR [16]): 150 nM
IC50 (P388/ADR [17]): 150 nM
IC50 (P388/ADR [18]): 100 nM
IC60 (MDA-MB-435 [19]): 730 nM
Activity (MDA-MB-435 [20]): inactive
Activity (MDA-MB-435 [21]): 17%
Activity (P388/ADR [22]): Dose-dependent effect
EC50 (MDA-MB-435 [23]): 900 nM
IC50 (MDA-MB-435 [23]): 4.4 nM
Activity (P388 [24]): inactive
Activity [25]: 17%
Activity [26]: 3.3
Activity (MDA-MB-435 [27]): Dose-dependent effect
IC50 (MDA-MB-435 [27]): 0.36 nM
Activity (MDA-MB-435 [28]): inactive
Activity [29]: 7.4
